hERG rescue – shields human hERG channel from block by proarrhythmic agents; CHO-hERG, FluxOR thallium flux, dofetilide IC70 present; activation (rescue from dofetilide block), less the hit threshold, % at 10 µM; 310,000 tested, 0.51% active;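 active means activation above the mean of controls blocked by dofetilide plus 5 SD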;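 further: thallium influx through hERG after potassium depolarization seen as dye fluorescence rise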
KCNK9 block – human KCNK9 channel inhibition; AID 488922; HEK293 KCNK9, FluxOR thallium flux fluorescence; stronger effect = lower value; Q9NPC2; 310,000 tested, 1.2% active; B-score at 10 µM;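 active means ratio B-score over 3 SD below the library mean, with starting fluorescence within 5 SD of its mean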;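 further: negative B-score means less thallium flux so channel inhibition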
KCNQ1 act – potentiates or activates the human KCNQ1 potassium channel | P51787 | CHO-K1 KCNQ1, thallium flux FluxOR fluorescence; stronger effect = higher value | B-score at 10 µM | 310,000 tested, 0.35% active;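 active means fluorescence ratio B-score, a plate-corrected score, at least three library SD, with initial intensity B-score within 5 SD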
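Doses: Single concentration per compound, DMSO matched to controls | Test system: KCNQ1-transfected CHO-K1 cells | Timing: 90 min dye loading and 20 min compound exposure, both at room temperature | Measured by: Kinetic FluxOR thallium fluorescence, 10-s 1-Hz baseline, 110-s post-stimulus read | Medium: Assay buffer with matched DMSO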
KCNQ1 inh – blocks the human KCNQ1 potassium channel | CHO-K1 KCNQ1, FluxOR thallium flux fluorescence; stronger effect = higher value | 310,000 tested, 1.3% active | B-score at 10 µM;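 active means compounds whose thallium flux B-score, printed positive for inhibition, exceeds three library SD while starting fluorescence stays within three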;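 further: channel opened by potassium depolarization with thallium stimulus after 20 min compound exposure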
Kir21 inh – blocks the mouse Kir2.1 inward-rectifier potassium channel | HEK293-Kir2.1, FluxOR thallium flux fluorescence; stronger effect = lower value | B-score at 10 µM | AID 1672 | 310,000 tested, 0.85% active;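 active means fluorescence ratio B-score at or below minus 3 SD of library scores, with starting-brightness B-score within 2 SD, cut at about -4.2 in these data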;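 further: channel flux triggered by added potassium and thallium sulfate stimulus; B-score of peak minus minimum fluorescence over baseline after thallium stimulus; more negative B-score means stronger Kir2.1 block with less thallium influx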
KCNK3 inh – human KCNK3 channel inhibition, primary screen | B-score at 10 µM | CHO-KCNK3 thallium flux, FluxOR fluorescence; stronger effect = lower value | 340,000 tested, 0.84% active;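 active means B-score under library mean minus 4 SD, starting fluorescence ratio at most library mean plus 5 SD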;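 further: more negative B-score means stronger inhibition of thallium flux through KCNK3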
* marks the source's active call; other numbers are inactive results; i = inactive; · = no result shown. Only some compounds are listed: those with a hit (about 3.7% of all), similar ones and a draw of the others.

SMILES | hERG rescue | KCNK9 block | KCNQ1 act | KCNQ1 inh | Kir21 inh | KCNK3 inh
CCCN(CC(=O)Nc1ccccc1C)C(=O)CCCNC(=O)c1ccc(Cl)cc1 | · | · | · | · | · | i
COc1ccccc1NC(=S)c1ccccc1 | -4.9 | i | i | i | 0.03 | i
O=C(c1ccc2ncsc2c1)N1CCN(c2cccc(C(F)(F)F)c2)CC1 | · | · | · | · | · | i
O=C(c1ccncc1)N1N=C(c2ccc(Cl)cc2)CC1c1ccccc1O (stereo unspecified) | -9.8 | i | i | i | 3.92 | i
O=C(Nc1ccc2c(c1)OCO2)c1cc(-c2ccc(O)cc2)on1 | -3.9 | i | i | i | -0.16 | i
COc1ccc(/C=C2\C(=O)ON=C2c2ccccc2)cc1 | -6.1 | i | i | i | 0.11 | i
Cc1cccc(C(=O)Nc2sc(C)c(-c3ccccc3)c2C#N)c1 | -5.1 | i | i | 6* | 2.01 | i
O=C(CC(SCc1ccco1)c1ccc(O)cc1)c1cccs1 (stereo unspecified) | -14.3 | i | i | i | -4.75* | i
CCOC(=O)N1CCN(C(=O)COC(=O)CNC(=O)c2ccc(OCC)c(OCC)c2)CC1 | · | · | · | · | · | i
Cc1cc(N2CCN(c3ccccc3)CC2)nc(-c2ccccc2)n1 | -1.9 | -7.6* | i | i | -1.55 | i
O=C(CCNC(=O)c1ccc(Cl)cc1)NCC(c1ccco1)N1CCCC1 (stereo unspecified) | · | · | · | · | · | i
COc1ccc(/C=N/NC(=O)c2ccccc2)cc1CN1CCN(c2ccc(F)cc2)CC1 | -6.3 | i | i | i | -1.21 | i
NC(=O)c1ccsc1NC(=O)CSc1nncs1 | · | · | · | · | · | i
Cc1csc(NC(=O)CCS(=O)(=O)c2ccc(Br)cc2)n1 | -0.4 | i | i | i | -4.32* | i
C=CCc1ccc(OCCCCN2CC(C)OC(C)C2)c(OC)c1 (stereo unspecified) | 4.9* | i | i | i | -0.78 | i
Cc1ccc(C(=O)NCC(c2ccc(F)cc2)N2CCOCC2)cc1S(=O)(=O)N1CCOCC1 (stereo unspecified) | · | · | · | · | · | i
CCCCCn1c(N2CCN(c3cccc(Cl)c3)CC2)nc2c1c(=O)[nH]c(=O)n2C | -14.6 | -7.34* | i | i | 0.58 | i
CCc1ccc(/C=N/NC(=O)c2cc(-c3ccccc3OC)nc3ccccc23)s1 | -9.7 | i | i | 6* | -1.21 | i
CCOc1cc(/C=C2\C(=O)N(CCc3ccc(OC)c(OC)c3)C(C)=C2C(=O)OC)ccc1O | -12.9 | i | i | i | 0.44 | i
CCOC(=O)C1=C(C)NC(=O)NC1c1c(C)nn(-c2ccccc2)c1Cl (stereo unspecified) | -7.4 | i | i | i | -0.34 | i
CCOC(=O)C1=C(c2ccccc2)OC(N)=C(C#N)C1c1ccc(Cl)s1 (stereo unspecified) | -6.2 | -6.62* | i | i | 1.51 | i
COc1ccc(NC(=O)CSCc2cc(=O)n3c(C)csc3n2)cc1 | -2.8 | i | i | i | 1.74 | i
COc1ccc(-c2c(-c3ccsc3)oc3ccc(N4CCOCC4)cc23)cn1 | -8.0 | -7.92* | i | i | -1.89 | i
C[C@H](NC(=O)c1nc[nH]c1C(=O)NC(c1ccccc1)c1ccccc1)C(=O)OC(C)(C)C | -9.0 | -6.97* | i | i | -0.92 | i
Cc1ccc(CNC(=O)c2cn(C3CCCCC3)c(=O)c3c2c2ccccc2n3C)o1 | -7.7 | i | i | i | 0.44 | -9.41*
SMILES | hERG rescue | KCNK9 block | KCNQ1 act | KCNQ1 inh | Kir21 inh | KCNK3 inh
Cc1c(Cc2ccc3c(c2)OCO3)sc(NC(=O)C(C)(C)C)c1C#N | -4.7 | -7.56* | i | i | 0.94 | i
COc1ccc(N2CCCC2)c(NC(=O)COc2ccccc2Cl)c1 | -7.8 | i | i | i | -0.2 | i
Cc1sc(NC(=O)COc2ccccc2)c(C#N)c1-c1ccccc1 | -4.9 | i | i | i | -2.6 | i
CN(CCC1CCCCO1)C(=O)c1cc(COc2ccc(F)cc2F)on1 (stereo unspecified) | -11.2 | i | i | i | -0.39 | i
FC(F)Sc1ccc(NC(=S)NC2CCC(NC(=S)Nc3ccc(SC(F)F)cc3)CC2)cc1 (stereo unspecified) | -5.1 | i | i | i | 1.22 | i
CC[C@]12c3[nH]c4cc(CCC(=O)N(C)C)ccc4c3CCN1C(=O)[C@@H](CC(=O)NCC13CC4CC(CC(C4)C1)C3)C[C@@H]2C(=O)N1CCN(C(=O)c2ccco2)CC1 | · | · | · | · | · | i

Compound activity from PubChem.
